We go through 2 molecules from ChEMBL document CHEMBL4477212 (J Med Chem, 2016).

In series [1] the test system is Human immunodeficiency virus 1. In words: Antiviral activity against HIV1 3B infected in human CEM-SS cells assessed as reduction of virus-induced cytopathic effect at 10 uM after 6 days by MTS assay. It is filed as functional. On the set-up: scale not given: the % may be the effect or the level left. Put shortly:
(§1)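 Single-concentration screen (10 μM) in CEM-SS cells infected with pre-titered HIV-1 IIIB, sized so virus control wells lose 70–95% viability. Incubation was 6 days and read-out was by MTS. Percent CPE reduction was calculated against virus control wells (cells plus virus). Percent viability was calculated against cell-only control wells. Plates included compound toxicity and colorimetric controls, and AZT as positive control.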
(In general: Damage to the host cells serves as the signal in cytopathic effect assays.)

The test system of series [2] is CEM-SS. In words: Cytotoxicity against human CEM-SS cells assessed as cell viability at 10 uM after 6 days by MTS assay. Type of series: cell-based. As to conditions: 144 h. The procedure, abridged:
as §1
A general note: Tetrazolium dyes change colour on reduction, which living cells bring about.

In series [3] the target is Human immunodeficiency virus type 1 integrase (Human immunodeficiency virus 1, UniProt Q7ZJM1). In words: Inhibition of HIV1 recombinant integrase expressed in Escherichia coli using [32P]-labeled oligonucleotide as substrate after 60 mins by strand transfer activity assay.
Human immunodeficiency virus type 1 integrase, sequence (Q7ZJM1 whole entry): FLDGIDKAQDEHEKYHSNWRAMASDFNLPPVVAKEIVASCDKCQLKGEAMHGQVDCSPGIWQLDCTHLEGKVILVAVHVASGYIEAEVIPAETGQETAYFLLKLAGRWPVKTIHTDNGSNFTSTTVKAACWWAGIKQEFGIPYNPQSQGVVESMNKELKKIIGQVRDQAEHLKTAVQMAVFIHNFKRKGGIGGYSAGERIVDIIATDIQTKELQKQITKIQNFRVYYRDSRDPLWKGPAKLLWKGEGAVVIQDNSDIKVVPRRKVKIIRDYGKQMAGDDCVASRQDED
Series [4] has as its system Human immunodeficiency virus 1. In words: Antiviral activity against HIV1 3B infected in human CEM-SS cells assessed as reduction of virus-induced cytopathic effect after 6 days by MTS assay. As to conditions: Human immunodeficiency virus 1, 3B, 144 h. Type of series: functional, organism-based.
The test system of series [5] is CEM-SS. In words: Cytotoxicity against human CEM-SS cells assessed as cell death after 6 days by MTS assay. The following applies: 144 h. It is filed as cell-based. Put shortly:
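Dose-response format in CEM-SS cells exposed to compound alone (toxicity control wells) alongside the HIV-1 IIIB cytoprotection plates. Incubation was 6 days and viability was measured by MTS. CC50 is the concentration giving 50% cell death, determined from the dose-response data.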

Series [6] is described as follows: Therapeutic index, ratio of CC50 for human CEM-SS cells to EC50 for HIV1 3B infected in human CEM-SS cells. It is filed as toxicity, cell-based. As to conditions: read-out: Ratio CC50/EC50.
Series [7] concerns Human immunodeficiency virus 1. In words: Antiviral activity against HIV1 infected in human P4R5 cells assessed as reduction of virus replication preincubated with cells for 24 hrs followed by viral infection for 48 hrs by 4-methylumbelliferylgalactoside-based MAGI assay. It is filed as functional, organism-based.
For series [8], the system named is Human immunodeficiency virus 1. In words: Fold resistance, ratio of EC50 for raltegravir-resistant HIV1 1556-1 expressing integrase Y143C mutant to EC50 for HIV1 expressing wild-type integrase. Type of series: functional.
The test system of series [9] is Human immunodeficiency virus 1. In words: Fold resistance, ratio of EC50 for raltegravir-resistant HIV1 4736-2 expressing integrase N155H mutant to EC50 for HIV1 expressing wild-type integrase. Type of series: functional.
For series [10], the system named is Human immunodeficiency virus 1. In words: Fold resistance, ratio of EC50 for raltegravir-resistant HIV1 8070-1 expressing integrase G140S/Y143H/Q148H mutant to EC50 for HIV1 expressing wild-type integrase. Type of series: functional.
The subject of series [11] is Human immunodeficiency virus 1. In words: Fold resistance, ratio of EC50 for raltegravir-resistant HIV1 8070-2 expressing integrase G140S/Q148H mutant to EC50 for HIV1 expressing wild-type integrase. It is filed as functional.
Series [12] has as its target Human immunodeficiency virus type 1 reverse transcriptase (Human immunodeficiency virus 1, UniProt Q72547). In words: Inhibition of RNase H activity of full length HIV1 reverse transcriptase using RNA-DNA duplex HTS-1 substrate.
Series [13] in a line: Aqueous solubility of the compound in DPBS. It is filed as physicochemical. The following applies: buffer.
Series [14] in a line: Half life of the compound in DPBS. Type of series: physicochemical.
A short description of series [15]: Half life in human plasma. Type of series: ADME, cell-free.
Series [16] in a line: Half life in mouse plasma. Type of series: ADME, cell-free.
Series [17] can be described thus: Plasma protein binding in human. Type of series: ADME, cell-free.
Series [18] in a line: Plasma protein binding in mouse. Type of series: ADME, cell-free.
The nature of series [19]: Intrinsic clearance in human liver microsomes during phase 1 measured per mg of protein. Type of series: ADME, Microsome. (In general: Liver microsomes are a subcellular fraction often used to study metabolism.)
A short description of series [20]: Intrinsic clearance in mouse liver microsomes assessed as glucuronidation during phase 2 measured per mg of protein. Type of series: ADME, Microsome.

pEC50, pIC50: −log10 of the molar value. In brackets after ≈: the same amount, converted by molar mass.

Consider `CCNc1[nH]c(=O)n(O)c(=O)c1C(=O)NCc1cccc(Cl)c1F`, for which the Activity (in series [1]; in the series with CEM-SS [2]) was 100% in each case. The negative-log IC50 (pIC50) (in general, the IC50 on a negative log10 scale, so that one unit is a factor of ten) in [3] is 7.68; in [12], 7.54. For the same molecule, the figures for the pEC50 in series [4] and in series [7] were 7.82 and 6.52, respectively. In addition, the cytotoxic concentration (CC50) (in general, the concentration at which the toxic effect on the cells reaches its halfway point) with CEM-SS [5] is 18000 nM. In addition, the selectivity ratio in series [6] was 1200. In addition, the “Ratio EC50” value was determined as 0.4 in series [8], 2.4 in [9], 6.3 in series [10] and 13 in series [11]. The solubility (as a rule, the dissolved amount per volume that the medium holds) in [13] stood at 11 µM (≈ 3.92 µg/mL). In addition, in series [14], the half-life (in general, the time needed for the level to fall by half in the phase considered) is greater than 24 h. Also, the t1/2 in [15] and in series [16] was greater than 24 h in each case. Further, the figures for the PPB in [17] and in [18] were 98.4% and 94%, respectively. The figures for the CLH in series [19] and in series [20] were less than 0.1 µL/min/mg and 1065 µL/min/mg, respectively.

For the molecule `Cc1cn([C@H]2C[C@H](N=[N+]=[N-])[C@@H](CO)O2)c(=O)[nH]c1=O` [ZIDOVUDINE], the “Ratio EC50” value stood at 1.4 in series [8], 0.7 in [9], 0.9 in [10] and 0.5 in series [11].
